Assay results pooled from the literature.
Compare with care: the assays were run in different laboratories.
Target: BMP-2-inducible protein kinase (BMP2K, Homo sapiens, UniProt Q9NSY1)

| Compound | observed | action | technique | tested at | measurement | value |
| --- | --- | --- | --- | --- | --- | --- |
| COc1ccc2oc(-c3ccc4nc(N)oc4c3)c/c(=N\c3ccccc3NC(=O)CCN)c2c1 | binding |  |  | 1 µM | remaining binding | 105% |
| COc1ccc2[nH]c3c4[nH]c5ccc(OC)cc5c4c4c(c3c2c1)C(=O)NC4=O | binding |  |  | 1 µM | remaining binding | 76% |
| C=CC(=O)N1CCC[C@@H](n2nc(-c3ccc(Oc4ccccc4)cc3)c3c(N)ncnc32)C1 | enzyme activity | inhibitor |  | 1 µM | inhibition | 17% |
| CNS(=O)(=O)c1ccc(Nc2ncc(C(F)(F)F)c(N3CCC[C@](C)(O)C3)n2)c(C)c1 | binding |  | competition with immobilised ligand | 1 µM | remaining binding | 79% |
| CCCCC(=O)Nc1ccc(-c2ccc3ncn(CCC)c(=O)c3c2)cn1 | binding |  | competition with immobilised ligand | 0.5 µM | remaining binding | 98% |
| C[C@H]1CC[C@H](n2c3cnccc3c3cnc(Nc4ccc5c(n4)CCN(C(=O)CO)C5)nc32)CC1 | cell-free assay |  |  | 1 µM | remaining signal | 17% |
| C[C@]1(O)CCCN(c2nc(Nc3ccc(S(=O)(=O)N[C@H]4CC[C@H](CN5CCN(c6ccc(C7CCC(=O)NC7=O)cc6F)CC5)CC4)cc3Cl)ncc2C(F)(F)F)C1 (some centres unmarked) | binding |  | competition with immobilised ligand | 1 µM | remaining binding | 99% |
| CC#CC(=O)N1CCC[C@H]1c1nc(-c2ccc(C(=O)Nc3ccccn3)cc2)c2c(N)nccn12 | enzyme activity | inhibitor |  | 1 µM | inhibition | 26% |
